The source made the active and inactive calls. No cut-off for these calls is given here.
Assays:
[1] = tested on: Plasmodium berghei; assay: In vivo antimalarial activity as parasitemia at day 17 in chloroquine-resistant Plasmodium berghei infected Mastomys coucha treated to day 10; range 25-30%; assay type: functional
[2] = tested on: Plasmodium yoelii nigeriensis; assay: In Vitro inhibition of Heme Oxygenase in Cell-free parasite Plasmodium yoelii at concentration 50 uM; assay type: functional
How it was run: (§1)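 Heme oxygenase activity was measured as bilirubin formation in a post-mitochondrial fraction. The parasite enzyme came from cell-free P. yoelii, isolated from infected blood by density gradient centrifugation and saponin lysis. The host enzyme came from infected liver. Compounds were tested at 10–100 µM and preincubated for 10 min before the reaction was started.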

[3] = tested on: Plasmodium berghei; assay: Hemozoin formation in chloroquine-resistant Plasmodium berghei
[4] = tested on: Plasmodium yoelii; assay: Evaluated for the Heme oxygenase in chloroquine-resistant Plasmodium yoelii; assay type: functional
[5] = tested on: Plasmodium yoelii; assay: (§2) In vivo antimalarial activity as parasitemia at day 17 in chloroquine-resistant Plasmodium yoelii nigerienses infected Swiss Albino mice (Mus musculus) treated at day 10; No survivors; assay type: functional, organism-based
[6] = tested on: Plasmodium berghei; assay: In vivo antimalarial activity as parasitemia at day 10 in chloroquine-resistant Plasmodium berghei infected Mastomys coucha at 10 mg/kg; range 15-17%; assay type: functional
[7] = tested on: Plasmodium yoelii; assay: In vivo antimalarial activity as MST of 1 week in chloroquine-resistant Plasmodium yoelii nigeriensis infected Swiss Albino mice (Mus musculus) at 15 mg/kg; assay type: functional
[8] = tested on: Plasmodium berghei; assay: (§3) In vivo pretreatment parasitemia in chloroquine-resistant Plasmodium berghei infected Mastomys coucha; range 4-5%; assay type: functional
[9] = tested on: Plasmodium yoelii; assay: (§4) In vivo antimalarial activity as pretreatment parasitemia in chloroquine-resistant Plasmodium yoelii nigerienses infected Swiss Albino mice (Mus musculus); range 1-2%; assay type: functional
[10] = tested on: Plasmodium berghei; assay: Evaluated for the Heme oxygenase (Values are mean +/- SD of 4 separate observations. Specific activity in nmol/h/mg protein) in chloroquine-resistant Plasmodium berghei which is treated with 15 mg/kg body weight of compound for 10 days; NA denotes no activity; assay type: functional, organism-based; design: dose 15 mg/kg
How it was run: (§5)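 Mastomys carrying CQ-resistant P. berghei were dosed orally at 15 mg/kg for 10 days. Untreated CQ-resistant and CQ-sensitive parasites served as reference samples. Parasites were isolated by density-gradient centrifugation and saponin lysis. Heme oxygenase was followed as bilirubin formation in the post-mitochondrial fraction and expressed as nmol/h/mg protein.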

[11] = tested on: Plasmodium yoelii; assay: In vivo antimalarial activity as pretreatment parasitaemia in chloroquine-resistant Plasmodium yoelii nigeriensis infected Swiss Albino mice (Mus musculus); range 1-2%; assay type: functional
[12] = tested on: Plasmodium yoelii; assay: In vivo antimalarial activity as MST of 1 week in chloroquine-resistant Plasmodium yoelii nigerienses infected Swiss Albino mice (Mus musculus) at 10 mg/kg chloroquine; assay type: functional
[13] = tested on: Plasmodium berghei; assay: Hemozoin formation in chloroquine-sensitive Plasmodium berghei
[14] = tested on: Plasmodium berghei; assay: In vivo antimalarial activity as parasitemia at day 17 in-chloroquine-resistant Plasmodium berghei infected Mastomys coucha treated to day 10; No inhibition; assay type: functional, organism-based
[15] = tested on: Plasmodium berghei; assay: In vivo antimalarial activity as parasitaemia at day 17 in chloroquine-resistant Plasmodium berghei infected Mastomys coucha treated to day 10; range 25-30%; assay type: functional
[16] = tested on: Plasmodium yoelii; assay: Heme content in chloroquine-resistant Plasmodium yoelii; assay type: functional
[17] = tested on: Plasmodium yoelii nigeriensis; assay: In Vitro inhibition of Heme Oxygenase in Cell-free parasite Plasmodium yoelii at concentration 10 uM;NI denotes nil inhibition; assay type: functional; how it was run: as §1
[18] = tested on: Plasmodium berghei; assay: as §3; assay type: functional; remark: listed apart in the source
[19] = tested on: Plasmodium berghei; assay: In vivo resistance reversal at day 10 in chloroquine-resistant Plasmodium berghei infected Mastomys coucha at 10 mg/kg; range 20-22%; assay type: functional
[20] = tested on: Plasmodium berghei; assay: In vivo antimalarial activity as parasitemia at day 10 in chloroquine-resistant Plasmodium berghei infected Mastomys coucha; range 20-22%; assay type: functional
[21] = tested on: Plasmodium yoelii; assay: Heme content after 10 days in chloroquine-resistant Plasmodium yoelii at 15 mg/kg; assay type: functional
[22] = tested on: Plasmodium yoelii; assay: as §4; assay type: functional; remark: listed apart in the source
[23] = tested on: Plasmodium yoelii; assay: Evaluated for the Heme oxygenase in chloroquine-sensitive Plasmodium yoelii; assay type: functional
[24] = tested on: Plasmodium yoelii; assay: In vivo parasitaemia at day 17 in chloroquine-resistant Plasmodium yoelii nigeriensis infected Swiss Albino mice (Mus musculus); Not active; assay type: functional, organism-based
[25] = tested on: Plasmodium berghei; assay: Heme content in chloroquine-sensitive Plasmodium berghei; assay type: functional
[26] = species on record: Mus musculus; assay: In Vitro inhibition of Heme Oxygenase in Plasmodium yoelii (host) at concentration 100 uM; assay type: functional
How it was run: (§6)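 In vitro heme oxygenase, cell-free: post-mitochondrial fractions of P. yoelii parasites and of infected host liver. Test compounds at 10-100 µM were preincubated 10 min in the assay system before the enzyme reaction started. Activity was followed as bilirubin formation and expressed as % inhibition.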

[27] = tested on: Plasmodium berghei; assay: Evaluated for the Heme oxygenase (Values are mean +/- SD of 4 separate observations. Specific activity in nmol/h/mg protein) in chloroquine-sensitive Plasmodium berghei; assay type: functional; how it was run: as §5
[28] = tested on: Plasmodium berghei; assay: Hemozoin formation in chloroquine-resistant Plasmodium berghei at 15 mg/kg for 10 days
[29] = tested on: Plasmodium berghei; assay: Heme content in chloroquine-resistant Plasmodium berghei at 15 mg/kg for 10 days; assay type: functional
[30] = tested on: Plasmodium berghei; assay: as §3; assay type: functional; remark: listed apart in the source
[31] = tested on: Plasmodium yoelii nigeriensis; assay: Inhibition of heme oxygenase in Plasmodium yoelii nigeriensis isolated from infected mice (Mus musculus) (oral); assay type: functional
How it was run: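 Swiss albino mice carried P. yoelii nigeriensis tolerant to CQ up to 120 mg/kg. They received compound orally at 15 mg/kg body wt for 5 days. Parasites were then isolated from blood by density gradient centrifugation and saponin lysis, and enzyme inhibition was measured as percent inhibition.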

[32] = tested on: Plasmodium yoelii nigeriensis; assay: In Vitro inhibition of Heme Oxygenase in Cell-free parasite Plasmodium yoelii at concentration 10 uM; assay type: functional; how it was run: as §1
[33] = tested on: Plasmodium yoelii; assay: as §2; assay type: functional, organism-based; remark: listed apart in the source
[34] = tested on: Plasmodium berghei; assay: as §3; assay type: functional; remark: listed apart in the source
[35] = tested on: Plasmodium yoelii; assay: In vivo resistance reversal (control MST = 1 week) in chloroquine-resistant Plasmodium yoelii nigerienses infected Swiss Albino mice (Mus musculus); assay type: functional
[36] = tested on: Plasmodium yoelii; assay: In vivo antimalarial activity as parasitemia at day 6 in chloroquine-resistant Plasmodium yoelii nigerienses infected Swiss Albino mice (Mus musculus); range 70-80%; assay type: functional
[37] = species on record: Mus musculus; assay: In Vitro inhibition of Heme Oxygenase in Plasmodium yoelii (host) at concentration 50 uM; assay type: functional; how it was run: as §6
[38] = tested on: Plasmodium berghei; assay: In vivo resistance reversal after 1 month in chloroquine-resistant Plasmodium berghei infected Mastomys coucha at 15 mg/kg on day 10; No inhibition
[39] = tested on: Plasmodium yoelii; assay: In vivo resistance reversal agent in chloroquine-resistant Plasmodium yoelii nigerienses infected Swiss Albino mice (Mus musculus). Parasitemia observed on day 6-10 of treatment in Group IV;range is 80-70%; assay type: functional
[40] = tested on: Plasmodium berghei; assay: In vivo resistance reversal at day 10 against chloroquine-resistant Plasmodium berghei infected Mastomys coucha at 10 mg/kg; range 20-22; assay type: functional
[41] = tested on: Plasmodium berghei; assay: Evaluated for the Heme oxygenase (Values are mean +/- SD of 4 separate observations. Specific activity in nmol/h/mg protein) in chloroquine-resistant Plasmodium berghei; assay type: functional; how it was run: as §5
[42] = target: T1, Glutathione S-transferase (Plasmodium yoelii yoelii) (UniProt Q7REH6); assay: Inhibition of Glutathione S-transferase in Plasmodium yoelii nigeriensis isolated from infected mice (Mus musculus) (oral); assay type: functional; details: concentration not given here
T1 sequence (whole entry): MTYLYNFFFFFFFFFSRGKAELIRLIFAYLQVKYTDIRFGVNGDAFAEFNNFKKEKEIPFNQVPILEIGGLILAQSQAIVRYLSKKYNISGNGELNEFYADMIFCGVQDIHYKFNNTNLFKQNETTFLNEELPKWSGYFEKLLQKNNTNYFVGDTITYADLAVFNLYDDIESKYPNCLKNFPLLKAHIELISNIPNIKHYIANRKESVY
How it was run: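 Mice infected with P. yoelii nigeriensis were dosed orally at 15 mg/kg body wt for 5 days. Parasites were then isolated from blood by density-gradient centrifugation and saponin lysis. Glutathione-S-transferase (and heme oxygenase) activity is given as % inhibition.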

[43] = tested on: Plasmodium berghei; assay: Heme content in chloroquine-resistant Plasmodium berghei; assay type: functional
[44] = tested on: Plasmodium berghei; assay: In vivo antimalarial activity as parasitemia at day 10 in chloroquine-resistant Plasmodium berghei infected Mastomys coucha at 15 mg/kg; range 20-22%; assay type: functional
[45] = tested on: Plasmodium yoelii; assay: In vivo resistance reversal agent in chloroquine-resistant Plasmodium yoelii nigerienses infected Swiss Albino mice (Mus musculus). Parasitemia observed on day 6-10 of treatment in Group III NI denotes nil inhibition; assay type: functional, organism-based
[46] = tested on: Plasmodium yoelii; assay: In vivo antimalarial activity as parasitemia at days 6-10 in chloroquine-resistant Plasmodium yoelii nigerienses infected Swiss Albino mice (Mus musculus); range 70-80%; assay type: functional
[47] = tested on: Plasmodium berghei; assay: In vivo resistance reversal at day 10 in chloroquine-resistant Plasmodium berghei infected Mastomys coucha at 10 mg/kg; range 20-22; assay type: functional
[48] = tested on: Plasmodium yoelii; assay: In vivo resistance reversal in chloroquine-resistant Plasmodium yoelii nigeriensis infected Swiss Albino mice (Mus musculus); range is 1-2%; assay type: functional
[49] = tested on: Plasmodium berghei; assay: In vivo antimalarial activity as parasitaemia at day 17 in chloroquine-resistant Plasmodium berghei infected Mastomys coucha treated to day 10; range >25-30%; assay type: functional
[50] = tested on: Plasmodium yoelii nigeriensis; assay: Hemozoin formation in chloroquine-resistant Plasmodium yoelii
[51] = tested on: Plasmodium yoelii; assay: Heme content in chloroquine-sensitive Plasmodium yoelii; assay type: functional
[52] = tested on: Plasmodium yoelii; assay: In vivo antimalarial activity as survivors after 1 month in chloroquine-resistant Plasmodium yoelii nigeriensis infected Swiss Albino mice (Mus musculus) at 15 mg/kg combined with 10 mg/kg chloroquine; assay type: functional
[53] = tested on: Plasmodium yoelii nigeriensis; assay: In Vitro inhibition of Heme Oxygenase in Cell-free parasite Plasmodium yoelii at concentration 100 uM; assay type: functional; how it was run: as §1
[54] = tested on: Plasmodium yoelii; assay: Evaluated for the Heme oxygenase in chloroquine-resistant Plasmodium yoelii which is treated with 15 mg/kg body weight of compound for 10 days;NA denotes no activity; assay type: functional, organism-based; design: dose 15 mg/kg
[55] = tested on: Plasmodium yoelii nigeriensis; assay: Hemozoin formation in chloroquine-resistant Plasmodium yoelii at 15 mg/kg for 10 days
[56] = tested on: Plasmodium yoelii nigeriensis; assay: Hemozoin formation in chloroquine-sensitive Plasmodium yoelii
[57] = species on record: Mus musculus; assay: In Vitro evaluation on percentage inhibition in Heme Oxygenase at concentration 50 (uM) of infected host
How it was run: (§7)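 Heme oxygenase from liver of P. yoelii-infected host, post-mitochondrial fraction, run as the host-enzyme counterpart to the cell-free parasite assay. Test compounds at 10-100 µM were preincubated in the assay system for 10 min before starting the reaction. Activity was followed by bilirubin formation and reported as percent inhibition.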

[58] = species on record: Mus musculus; assay: In Vitro evaluation on percentage inhibition in Heme Oxygenase at concentration 100 (uM) of infected host; how it was run: as §7

With `CCN(CC)CCCN1CC/C(=C\c2ccc(OC)cc2)C1` the Parasites [1] was >30%, the inhibition [2] was 64% and the Mean [3] was 51.4 pmol/mg. For the same compound, the Mean [4] was 102 nM/h/mg, the NS [5] was “No survivors” and the Parasites [6] was 17%. For the same compound, the Mean survival time [7] was 1, the Parasites [8] was 5% and the Parasites [9] was 2%. The NA [10] was “inactive”, the Parasites [11] was 2% and the Mean survival time [12] was 1. For the same compound, the Mean [13] was 101 pmol/mg, the NI [14] was “No inhibition” and the Parasites [15] was >30%. The Mean [16] was 109 pmol/mg, the NI [17] was “No inhibition” and the Parasites [18] was 5%. It also gave a Mean survival time [19] of 22 days, a Parasites [20] of 22% and a Mean [21] of 172 pmol/mg. The Parasites [22] was 2%, the Mean [23] was 10.2 nM/h/mg and the NI [24] was “No inhibition”. For the same compound, the Mean [25] was 344 pmol/mg, the inhibition [26] was 31% and the Mean [27] was 7.32 nM/h/mg. It also gave a Mean [28] of 71.1 pmol/mg, a Mean [29] of 321 pmol/mg and a Parasites [30] of 5%. For the same compound, the Inhibition [31] was 100%, the inhibition [32] was 48% and the NS [33] was “No survivors”. The Parasites [34] was 5%, the Mean survival time [35] was 1 and the Parasites [36] was 80%. The inhibition [37] was 21%, the NI [38] was “No inhibition” and the Parasites [39] was 80%. For the same compound, the Mean survival time [40] was 22 days, the Mean [41] was 80.2 nM/h/mg and the inhibition [42] was 99%. For the same compound, the Mean [43] was 60.3 pmol/mg, the Parasites [44] was 22% and the NI [45] was “No inhibition”. For the same compound, the Parasites [46] was 80%, the Mean survival time [47] was 22 days and the Parasites [48] was 2%. For the same compound, the Parasites [49] was >30%, the Mean [50] was 43.3 pmol/mg and the Mean [51] was 218 pmol/mg. The Mean survival time [52] was > 1 month, the inhibition [53] was 87% and the NA [54] was “inactive”. It also gave a Mean [55] of 45.1 pmol/mg and a Mean [56] of 109 pmol/mg.

For `COc1ccc(CCN(C)CCCC(C#N)(c2ccc(OC)c(OC)c2)C(C)C)cc1OC` (stereo not given), the inhibition [2] was 100%, the inhibition [57] was 15% and the inhibition [58] was 19%. It also gave an inhibition [53] of 100%.

From ChEMBL document CHEMBL1133641, “A new class of potential chloroquine-resistance reversal agents for Plasmodia: syntheses and biological evaluation of 1-(3'-diethylaminopropyl)-3-(substituted phenylmethylene)pyrrolidines” (2000)
